Data published in paper PMC4716540 (British Journal of Cancer, 2015).
Several values for one entry are separate records, joined by “and”; a condition that tells them apart may be missing. Equal entries are not always repeated.

How the values were obtained:
[1] = Plasma pharmacokinetics of KW-2478; format: in vivo, human
[2] = system: relapsed/refractory MM and NHL; assay: Tumour response by standard criteria for MM and NHL; format: in vivo, human; details: for Duration of sustained SD: one patient
Procedure, shortened: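 Best tumour response was assessed over all cycles of single-agent treatment. The agent was given by 1-h IV infusion on days 1–5 of each 14-day cycle, at 14–176 mg m⁻². Treatment continued for up to 12 months or until progression, unacceptable toxicity or withdrawal. Intrapatient escalation was allowed after at least two cycles. Chemotherapy, radiotherapy and corticosteroids were excluded. Responses were summarised descriptively by dose level.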

Hsp90 = details: ref Nakashima et al, 2010; Ishii et al, 2012; cited from earlier work
[3] = system: in vitro and in vivo models, including primary MM patient samples; details: ref Nakashima et al, 2010, Ishii et al, 2012; cited from earlier work
[4] = 14 mg m^–2 iv, day 1, n=3, mean±s.d.
[5] = 14 mg m^–2 iv, day 5, n=3, mean±s.d.
[6] = 28 mg m^–2 iv, day 1, n=3, mean±s.d.
[7] = 28 mg m^–2 iv, day 5, n=3, mean±s.d.
[8] = 47 mg m^–2 iv, day 1, n=3, mean±s.d.
[9] = 47 mg m^–2 iv, day 5, n=2, mean±s.d.
[10] = 71 mg m^–2 iv, day 1, n=3, mean±s.d.
[11] = 71 mg m^–2 iv, day 5, n=2, mean±s.d.
[12] = 99 mg m^–2 iv, day 1, n=3, mean±s.d.
[13] = 99 mg m^–2 iv, day 5, n=3, mean±s.d.
[14] = 132 mg m^–2 iv, day 1, n=6, mean±s.d.
[15] = 132 mg m^–2 iv, day 5, n=6, mean±s.d.
[16] = 176 mg m^–2 iv, day 1, n=6, mean±s.d.
[17] = 176 mg m^–2 iv, day 5, n=5, mean±s.d.
[18] = 25 evaluable patients, all doses

With `CCc1c(O)cc(O)c(C(=O)c2ccc(OCCN3CCOCC3)c(OC)c2)c1CC(=O)N(CCOC)CCOC` [KW-2478] as the compound, how does the “AUC0–t” value [1, 4] read?
The value was 819±403 ng h^–1 ml^–1.

And the “AUC0–∞” value [1, 4]?
The value was 992±497 ng h^–1 ml^–1.

What about the “CL (total plasma clearance)” value [1, 4] of the same compound?
Its value is 28.9±11.1 l h^–1.

What about the Cmax [1, 4] of the same compound?
The Cmax was 645±306 ng ml^–1.

What about the kel (elimination rate constant) [1, 4] of the same compound?
The kel (elimination rate constant) was 0.11 ± 0.01 h⁻¹.

And the “t½ (terminal half-life)” value [1, 4]?
The value was 6.05 ± 0.37 h.

And the “AUC0–t” value [1, 5]?
The value was 844±445 ng h^–1 ml^–1.

What about the Cmax [1, 5] of the same compound?
The Cmax was 656±342 ng ml^–1.

What about the “AUC0–t” value [1, 6] of the same compound?
The value was 1935±848 ng h^–1 ml^–1.

And the “AUC0–∞” value [1, 6]?
Its value is 2353±1117 ng h^–1 ml^–1.

And the “CL (total plasma clearance)” value [1, 6]?
The value was 23.1±15.9 l h^–1.

What about the Cmax [1, 6] of the same compound?
Its Cmax is 1620±556 ng ml^–1.

And the kel (elimination rate constant) [1, 6]?
The kel (elimination rate constant) was 0.11 ± 0.02 h⁻¹.

And the “t½ (terminal half-life)” value [1, 6]?
The value was 6.48 ± 0.96 h.

What about the “AUC0–t” value [1, 7] of the same compound?
The value was 1639±768 ng h^–1 ml^–1.

What about the Cmax [1, 7] of the same compound?
The Cmax was 1320±531 ng ml^–1.

What about the “AUC0–t” value [1, 8] of the same compound?
Its value is 2325±652 ng h^–1 ml^–1.

What about the “AUC0–∞” value [1, 8] of the same compound?
Its value is 2758±891 ng h^–1 ml^–1.

What about the “CL (total plasma clearance)” value [1, 8] of the same compound?
Its value is 34.9±8.35 l h^–1.

And the Cmax [1, 8]?
Its Cmax is 1990±236 ng ml^–1.

What about the kel (elimination rate constant) [1, 8] of the same compound?
The kel (elimination rate constant) was 0.11 ± 0.01 h⁻¹.

What about the “t½ (terminal half-life)” value [1, 8] of the same compound?
Its value is 6.60 ± 0.69 h.

What about the “AUC0–t” value [1, 9] of the same compound?
The value was 2334±532 ng h^–1 ml^–1.

What about the Cmax [1, 9] of the same compound?
Its Cmax is 1705±785 ng ml^–1.

What about the “AUC0–t” value [1, 10] of the same compound?
Its value is 2798±432 ng h^–1 ml^–1.

What about the “AUC0–∞” value [1, 10] of the same compound?
Its value is 3197±400 ng h^–1 ml^–1.

What about the “CL (total plasma clearance)” value [1, 10] of the same compound?
Its value is 43.0±6.80 l h^–1.

What about the Cmax [1, 10] of the same compound?
Its Cmax is 2620±585 ng ml^–1.

What about the kel (elimination rate constant) [1, 10] of the same compound?
Its kel (elimination rate constant) is 0.11 ± 0.02 h⁻¹.

And the “t½ (terminal half-life)” value [1, 10]?
The value was 6.29 ± 0.93 h.

And the “AUC0–t” value [1, 11]?
The value was 3681±497 ng h^–1 ml^–1.

And the Cmax [1, 11]?
The Cmax was 2675±49.5 ng ml^–1.

What about the “AUC0–t” value [1, 12] of the same compound?
Its value is 4220±1251 ng h^–1 ml^–1.

What about the “AUC0–∞” value [1, 12] of the same compound?
The value was 4826±1504 ng h^–1 ml^–1.

What about the “CL (total plasma clearance)” value [1, 12] of the same compound?
The value was 42.7±12.5 l h^–1.

And the Cmax [1, 12]?
Its Cmax is 3400±876 ng ml^–1.

And the kel (elimination rate constant) [1, 12]?
Its kel (elimination rate constant) is 0.12 ± 0.003 h⁻¹.

What about the “t½ (terminal half-life)” value [1, 12] of the same compound?
Its value is 5.83 ± 0.14 h.

What about the “AUC0–t” value [1, 13] of the same compound?
Its value is 3673±932 ng h^–1 ml^–1.

And the Cmax [1, 13]?
Its Cmax is 2977±610 ng ml^–1.

And the “AUC0–t” value [1, 14]?
The value was 6910±1864 ng h^–1 ml^–1.

And the “CL (total plasma clearance)” value [1, 14]?
The value was 35.0±9.99 l h^–1.

What about the Cmax [1, 14] of the same compound?
Its Cmax is 5410±1622 ng ml^–1.

What about the kel (elimination rate constant) [1, 14] of the same compound?
Its kel (elimination rate constant) is 0.12 ± 0.01 h⁻¹.

What about the “t½ (terminal half-life)” value [1, 14] of the same compound?
The value was 5.71 ± 0.61 h.

And the “AUC0–t” value [1, 15]?
The value was 7262±1331 ng h^–1 ml^–1.

What about the Cmax [1, 15] of the same compound?
Its Cmax is 5972±940 ng ml^–1.

And the “CL (total plasma clearance)” value [1, 16]?
The value was 32.8±10.7 l h^–1.

And the Cmax [1, 16]?
Its Cmax is 6838±1961 ng ml^–1.

And the kel (elimination rate constant) [1, 16]?
The kel (elimination rate constant) was 0.13 ± 0.01 h⁻¹.

And the “t½ (terminal half-life)” value [1, 16]?
The value was 5.43 ± 0.39 h.

What about the “AUC0–t” value [1, 17] of the same compound?
Its value is 8355±2496 ng h^–1 ml^–1.

And the Cmax [1, 17]?
Its Cmax is 6062±1411 ng ml^–1.

And the “Mean t½, range across dose levels” value ([1]; 14–176 mg m^–2)?
The value was 5.4 to 6.6 h.

What about the “Total CL, range of means across dose levels” value ([1]; 14–176 mg m^–2) of the same compound?
The value was 23.1–43.0 l h^–1.

And the “Manner of plasma concentration decline” value ([1]; after end of infusion, rapid distribution phase and slower elimination phase)?
Its value is “biphasic”.

And the “Mean Cmax and AUC values in relation to dose” value ([1]; days 1 and 5)?
Its value is “increased linearly in relation to dose”.

And the “Accumulation from days 1 to 5 (Cmax, AUC)” value ([1]; once daily days 1–5)?
The value was “no relevant accumulation”.

And the Terminal half-life ([1]; plasma, iv infusion over 1 h)?
Its Terminal half-life is roughly 6 h.

And the “Progressive disease, MM patients” value ([2]; 21 evaluable MM patients)?
Its value is 4.8%.

What about the “Stable disease (SD), MM patients” value ([2]; 21 evaluable MM patients) of the same compound?
The value was 95.2%.

And the “Evaluable patients with stable disease (disease stabilisation rate)” value [2, 18]?
The value was 96%.

And the “Overall disease control rate” value [2, 18]?
The value was 96.0%.

What about the “Patients with SD lasting ⩾3 months” value ([2]; all doses) of the same compound?
Its value is “Eight”.

And the “Patients with SD lasting ⩾6 months (free of disease progression)” value ([2]; all doses)?
The value was “five”.

What about the “Complete or partial responses” value ([2]; best tumour response over all cycles) of the same compound?
The value was “No patients achieved complete or partial responses”.

And the “Stable disease (SD), NHL patients” value ([2]; four evaluable NHL patients)?
Its value is 100%.

And the Duration of response ([2]; individual patient, MM, 99 mg m^–2)?
The Duration of response was 3.1 months.

What about the Duration of response ([2]; individual patient, NHL, 99 mg m^–2) of the same compound?
The Duration of response was 1.5 months.

And the Duration of response ([2]; individual patient, NHL, 176 mg m^–2)?
The Duration of response was 1.3 months.

And the Duration of response ([2]; individual patients, MM, 14 mg m^–2)?
The Duration of response was 1 months and 1.4 months.

What about the Duration of response ([2]; individual patients, MM, 28 mg m^–2) of the same compound?
The Duration of response was 11.3 months and 0.8 months and 1.8 months.

And the Duration of response ([2]; individual patients, MM, 47 mg m^–2)?
Its Duration of response is 1.3 months and 1 months.

What about the Duration of response ([2]; individual patients, MM, 71 mg m^–2) of the same compound?
Its Duration of response is 1.1 months and 5.1 months.

And the Duration of response ([2]; individual patients, MM, 132 mg m^–2)?
The Duration of response was 1.4 months and 8.8 months and 12.9 months.

What about the Duration of response ([2]; individual patients, MM, 176 mg m^–2) of the same compound?
The Duration of response was 3.5 months and 1.3 months and 11.9 months and 2 months.

What about the Duration of response ([2]; individual patients, NHL, 132 mg m^–2) of the same compound?
Its Duration of response is 1.4 months and 8.2 months.

What about the “Duration of sustained SD” value ([2]; 132 mg m^–2 cohort) of the same compound?
The value was 12.9 months.

And the “Duration of sustained SD” value ([2]; 176 mg m^–2 cohort)?
Its value is 11.9 months.

And the “Binding affinity to Hsp90” value (Hsp90)?
Its value is “high binding affinity”.

What about the Antitumour activity [3] of the same compound?
Its Antitumour activity is “potent antitumour activity”.
